Each structure is given as a SMILES string. Calls of active or inactive are those of the source. No cut-off for these calls is given here. *1 amine or outer side, *2 acyl side, *3 side chain or, on linkers, in order; H or OH if unused. Where a SMILES comes first, the peptide text is derived from it. The star is where a group is joined. NH(CH2)3O(βDGlc) = OC[C@H]1O[C@@H](OCCCN*)[C@H](O)[C@@H](O)[C@@H]1O; Glutaryl = O=C(CCCC(=O)[*:2])[*:1]

Results on two compounds are retold here after ChEMBL document CHEMBL4334452, “Monosaccharide Analogues of Anticancer Peptide R-Lycosin-I: Role of Monosaccharide Conjugation in Complexation and the Potential of Lung Cancer Targeting and Therapy” (J Med Chem, 2019).

For data set [1], the system named is A549. The data set is described as follows: Antitumor activity against human A549 cells expressing luciferase gene xenografted in Balb/c nu/nu mouse assessed as tumor growth inhibition at 9 mg/kg, ip administered every 2 days for seven times measured on day 14 by bioluminescent imaging analysis. The data set is classed as functional, organism-based. In outline:
(§1)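 Male BALB/c nu/nu mice, 4-6 weeks old, carrying subcutaneous A549-luciferase xenografts in the right back. Dosing started when tumors reached 100-200 mm³ (day 0), five per group. Peptide was given at 9 mg/kg i.p. in 200 µL every other day for 7 doses; PBS served as control. Bioluminescent imaging on day 14; tumor size and body weight tracked. Tumors fixed in paraformaldehyde, paraffin-sectioned, TUNEL-stained.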
Background: Xenograft models place foreign cells or tissue in a host animal.

Data set [2] can be described thus: Toxicity in Balb/c nu/nu mouse xenografted with human A549 cells expressing luciferase gene assessed as change in body weight at 3 mg/kg administered intratumorally every 3 days for four times measured on day 12. Type of data set: organism-based. The conditions noted are these: in vivo, other, 72 h. In outline: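 Male BALB/c nu/nu mice, 4–6 weeks old, carrying subcutaneous A549-luciferase tumours (right back, cells in sterile PBS), dosed at a tumour size of 100–200 mm³; five per group, PBS controls. Two regimens: 9 mg/kg i.p. (200 µL) every other day ×7, ended day 14; or 3 mg/kg intratumoral (100 µL) every 3 days ×4, ended day 12. Body weight was monitored throughout.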

Data set [3] has as its system A549. As to the kind of experiment: Induction of morphological changes in human A549 cells assessed as disruption of cell membrane at 15 uM measured after 24 hrs by scanning electron microscopic analysis. Type of data set: functional, cell-based. In short, it runs like this:
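A549 cells pre-seeded on mica sheets for 24 h at 37°C, then exposed to 15 μM peptide for 24 h at 37°C. Cells were PBS-washed twice, fixed in 4% paraformaldehyde for 15 min, dehydrated through graded ethanol and imaged by SEM at 15 kV. Untreated cells served as control.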

Data set [4] addresses T1, Solute carrier family 2, facilitated glucose transporter member 1 (Homo sapiens) (UniProt P11166).
T1 sequence (whole entry): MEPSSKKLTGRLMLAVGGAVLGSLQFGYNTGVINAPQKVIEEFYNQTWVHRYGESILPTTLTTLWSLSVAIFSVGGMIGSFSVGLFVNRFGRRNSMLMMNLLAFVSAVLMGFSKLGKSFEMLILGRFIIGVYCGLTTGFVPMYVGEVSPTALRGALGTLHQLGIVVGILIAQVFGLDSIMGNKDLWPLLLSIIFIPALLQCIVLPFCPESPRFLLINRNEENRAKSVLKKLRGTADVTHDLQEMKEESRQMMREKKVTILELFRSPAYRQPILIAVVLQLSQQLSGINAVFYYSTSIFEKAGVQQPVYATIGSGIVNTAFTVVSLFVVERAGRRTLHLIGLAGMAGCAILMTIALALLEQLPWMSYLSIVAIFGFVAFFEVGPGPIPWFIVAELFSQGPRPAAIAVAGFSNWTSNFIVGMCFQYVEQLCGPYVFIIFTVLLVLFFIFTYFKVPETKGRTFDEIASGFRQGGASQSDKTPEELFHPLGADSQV
The data set is described as follows: Binding affinity to GLUT1 in 3D spheroids of human A549 cells assessed as cytotoxicity by measuring reduction in cell viability at 30 uM treated every 2 days for 6 days by CCK8 assay. The data set is classed as cell-based. In short, it runs like this: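 A549 3D spheroids, one per well, in 10% medium with peptide at 30 µM final. Dosed at day 0, then re-added at days 2 and 4, for 6 days total. Spheroids washed thrice, then imaged and sized at days 0, 3 and 6. Viability read by CCK-8.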
In general terms: Formazan colour is commonly taken as a measure of viable cells.

The test system of data set [5] is A549. The data set is described as follows: Induction of apoptosis in human A549 cells assessed as increase in caspase-3 activity at 15 uM measured after 24 hrs by Ac-DEVD-pNA substrate based assay relative to control. The data set is classed as functional. In short, it runs like this: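 A549 cells treated 24 h with 15 µM peptide, or medium as control. Cells lysed, and supernatant incubated with Ac-DEVD-pNA (2 mM). Absorbance read at 405 nm; activity ratio expressed against blank control, n=3.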

Data set [6] concerns the target T1, Solute carrier family 2, facilitated glucose transporter member 1 (Homo sapiens). The data set is described as follows: Binding affinity to GLUT1 in human A549 cells assessed as cytotoxicity by measuring increase in LDH release at 25 uM measured after 2 hrs. Type of data set: cell-based. In short, it runs like this: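 A549 cells at 2×10^3/well, allowed to adhere overnight, then exposed to peptide over a concentration series for 2 h. LDH release measured with a kit, absorbance at 490 nm. 1% Triton X-100 taken as 100% release; n=3.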
In general terms: Release of lactate dehydrogenase indicates damage to the cell membrane.

The subject of data set [7] is A549. As to the kind of experiment: Induction of mitochondrial membrane potential loss in human A549 cells at 15 uM measured after 24 hrs by JC1 staining based fluorescence microscopic analysis. The data set is classed as functional, cell-based. In short, it runs like this:
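A549 cells exposed to 15 µM peptide for 24 h, then stained with JC-1 kit. Monomer and aggregate emissions viewed by fluorescence microscopy; depolarization read as a rise in the green/red ratio, n=3.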

The subject of data set [8] is A549. The data set is described as follows: Antitumor activity against human A549 cells expressing luciferase gene xenografted in Balb/c nu/nu mouse assessed as tumor growth inhibition at 3 mg/kg administered intratumorally every 3 days for four times measured on day 12 by bioluminescent imaging analysis. Type of data set: functional, organism-based. In short, it runs like this: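 Male BALB/c nu/nu mice, 4-6 weeks old, with subcutaneous A549-luciferase xenografts. Treatment began when tumors reached 100-200 mm³, five per group. Peptide was injected intratumorally at 3 mg/kg in 100 µL every 3 days for 4 doses; 100 µL PBS was the control. Bioluminescent imaging on day 12, with tumor size and body weight monitored.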

Data set [9] has as its system A549. As to the kind of experiment: Induction of apoptosis in human A549 cells assessed as necrotic cells at 8 uM measured after 4 hrs by Annexin V-FITC/propidium iodide staining-based flow cytometry (reference value: 0.51%). Type of data set: functional. In outline:
(§2)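 A549 cells grown 24 h, trypsinized, then resuspended in medium with 8 µM peptide for 4 h at 37 °C. Cells washed with cold PBS, stained with Annexin V-FITC/PI, and analysed by flow cytometry.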

Data set [10] has as its system A549. As to the kind of experiment: Induction of apoptosis in human A549 cells assessed as appearance of surface bubbling at 15 uM measured after 24 hrs by scanning electron microscopic analysis. The data set is classed as functional, cell-based.
Data set [11] has as its system A549. The data set is described as follows: Induction of apoptosis in human A549 cells assessed as viable cells at 8 uM measured after 4 hrs by Annexin V-FITC/propidium iodide staining-based flow cytometry (reference value: 95.4%). Type of data set: functional. As to conditions: A549, 4 h, read-out: Activity. In outline: as §2
Data set [12] can be described thus: Drug uptake in heart of Balb/c nu/nu mouse xenografted with human A549 cells expressing luciferase gene at 3 mg/kg administered intratumorally measured after 6 hrs by fluorescence assay. Type of data set: ADME, organism-based. The conditions noted are these: in vivo, other.
Data set [13] relates to A549. As to the kind of experiment: Induction of apoptosis in human A549 cells assessed as late apoptotic cells at 8 uM measured after 4 hrs by Annexin V-FITC/propidium iodide staining-based flow cytometry (reference value: 3.61%). The data set is classed as functional. In outline: as §2
In data set [14] the target is T1, Solute carrier family 2, facilitated glucose transporter member 1 (Homo sapiens). The data set is described as follows: Binding affinity to GLUT1 in human A549 cells harboring luciferase gene assessed as cytotoxicity by measuring reduction in cell viability after 24 hrs by CCK8 assay. Type of data set: cell-based.
Data set [15] has the same target. As to the kind of experiment: Binding affinity to GLUT1 in human A549 cells assessed as cytotoxicity by measuring reduction in cell viability at 40 umol/L measured up to 48 hrs in presence of 10% serum by CCK8 assay relative to control. Type of data set: cell-based.
Data set [16] relates to A549. As to the kind of experiment: Antitumor activity against human A549 cells expressing luciferase gene xenografted in Balb/c nu/nu mouse assessed as increase in apoptotic cells at 9 mg/kg, ip administered every 2 days for seven times measured on day 14 by TUNEL assay. Type of data set: functional, organism-based. In outline:
as §1

Regarding `CC[C@H](C)[C@H](NC(=O)[C@H](Cc1ccccc1)NC(=O)[C@H](CCCNC(=N)N)NC(=O)[C@H](C)NC(=O)[C@@H](NC(=O)[C@H](CO)NC(=O)[C@H](CCCNC(=N)N)NC(=O)[C@H](CCSC)NC(=O)[C@H](C)NC(=O)[C@H](CCCNC(=N)N)NC(=O)[C@H](Cc1ccccc1)NC(=O)[C@H](Cc1c[nH]c2ccccc12)NC(=O)CNC(=O)[C@@H](N)CCCNC(=N)N)[C@@H](C)CC)C(=O)N[C@@H](C)C(=O)N[C@@H](CCCNC(=N)N)C(=O)N[C@@H](CCC(=O)O)C(=O)N[C@@H](CCCNC(=N)N)C(=O)N[C@@H](CC(C)C)C(=O)N[C@@H](CCCNC(=N)N)C(=O)N[C@@H](CCC(=O)O)C(=O)N[C@@H](Cc1cnc[nH]1)C(=O)N[C@@H](CC(C)C)C(=O)O` (H-RGWFRAMRSIARFIARERLREHL-OH), the TGI entry in the data set on A549 [1] and with A549 [8] was “Active” in each case. The Activity entry was “Non-Toxic” in data set [2], 0.75% with A549 [9] and 9.87% in the data set with A549 [13]. Also, the outcome (with A549 [3]; in data set [4]; in [6]; in the data set with A549 [7]; in the data set on A549 [10]; in [14]) was Active. Further, the “fold change (FC)” value with A549 [5] amounted to 1.5. Further, in the data set with A549 [11], the viability at 8 µM stood at 88.8%. In [12], the Drug uptake entry is recorded as “Active”.

As to `CC[C@H](C)[C@H](NC(=O)[C@H](Cc1ccccc1)NC(=O)[C@H](CCCNC(=N)N)NC(=O)[C@H](C)NC(=O)[C@@H](NC(=O)[C@H](CO)NC(=O)[C@H](CCCNC(=N)N)NC(=O)[C@H](CCSC)NC(=O)[C@H](C)NC(=O)[C@H](CCCNC(=N)N)NC(=O)[C@H](Cc1ccccc1)NC(=O)[C@H](Cc1c[nH]c2ccccc12)NC(=O)CNC(=O)[C@H](CCCNC(=N)N)NC(=O)CCCC(=O)NCCCO[C@@H]1O[C@H](CO)[C@@H](O)[C@H](O)[C@H]1O)[C@@H](C)CC)C(=O)N[C@@H](C)C(=O)N[C@@H](CCCNC(=N)N)C(=O)N[C@@H](CCC(=O)O)C(=O)N[C@@H](CCCNC(=N)N)C(=O)N[C@@H](CC(C)C)C(=O)N[C@@H](CCCNC(=N)N)C(=O)N[C@@H](CCC(=O)O)C(=O)N[C@@H](Cc1cnc[nH]1)C(=O)N[C@@H](CC(C)C)C(=O)O` ({NH(CH2)3O(βDGlc)-Glutaryl}-RGWFRAMRSIARFIARERLREHL-OH), the TGI entry in the data set on A549 [1] and with A549 [8] was “Active” each time. The Activity entry in data set [2] is “Non-Toxic”; in data set [15], 80%; in the data set on A549 [9], 0.57%; with A549 [13] it was 38.49%. For the same compound, the result (with A549 [3]; in data set [4]; in [6]; in the data set with A549 [7]; in the data set with A549 [10]; in data set [14]) was Active. The result with A549 [16] was Active. For the same compound, in the data set on A549 [5], the “fold change (FC)” value is reported as 1.5. The viability at 8 µM with A549 [11] came out at 59.8%. Also, the Drug uptake result in data set [12] is listed as “Active”.
